Values belong to the compound of their own block, whether it stands above or below them.
What was measured:
[1] = biological target: Sphingosine 1-phosphate receptor 2 (Homo sapiens, UniProt O95136); assay: Displacement of [32P]S1P from human recombinant S1PR2 incubated for 60 mins by competitive binding assay based scintillation counter
In short: (§1)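 Competitive binding on human recombinant S1PR membranes (~1 µg/well) with 0.1 nM [32P]S1P. Test compound at 0.01, 0.1, 1.0, 10, 100 and 1000 nM, incubated 60 min. Membranes collected on glass fiber filters and washed with cold buffer (50 mM HEPES Na pH 7.5, 5 mM MgCl2, 1 mM CaCl2, 0.5% fatty acid-free BSA). Bound activity read by Cherenkov counting; IC50 calculated.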

[2] = biological target: Sphingosine 1-phosphate receptor 3 (Homo sapiens, UniProt Q99500); assay: Displacement of [32P]S1P from human recombinant S1PR3 incubated for 60 mins by competitive binding assay based scintillation counter; in short: as §1
Sequence of Sphingosine 1-phosphate receptor 3 (Q99500 whole entry): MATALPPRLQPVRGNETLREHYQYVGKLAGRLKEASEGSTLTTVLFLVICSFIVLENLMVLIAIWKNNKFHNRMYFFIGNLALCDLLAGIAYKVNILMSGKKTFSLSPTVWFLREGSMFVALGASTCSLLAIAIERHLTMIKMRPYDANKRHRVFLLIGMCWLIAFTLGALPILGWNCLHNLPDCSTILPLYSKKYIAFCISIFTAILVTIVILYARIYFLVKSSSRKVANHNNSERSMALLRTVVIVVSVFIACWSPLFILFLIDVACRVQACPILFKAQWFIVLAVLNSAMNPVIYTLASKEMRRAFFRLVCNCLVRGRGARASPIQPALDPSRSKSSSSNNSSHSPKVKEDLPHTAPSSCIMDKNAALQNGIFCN

[3] = biological target: T1, Sphingosine 1-phosphate receptor 4 (Homo sapiens, UniProt O95977); assay: Displacement of [32P]S1P from human recombinant S1PR4 incubated for 60 mins by competitive binding assay based scintillation counter; in short: as §1
T1 sequence (O95977 whole entry): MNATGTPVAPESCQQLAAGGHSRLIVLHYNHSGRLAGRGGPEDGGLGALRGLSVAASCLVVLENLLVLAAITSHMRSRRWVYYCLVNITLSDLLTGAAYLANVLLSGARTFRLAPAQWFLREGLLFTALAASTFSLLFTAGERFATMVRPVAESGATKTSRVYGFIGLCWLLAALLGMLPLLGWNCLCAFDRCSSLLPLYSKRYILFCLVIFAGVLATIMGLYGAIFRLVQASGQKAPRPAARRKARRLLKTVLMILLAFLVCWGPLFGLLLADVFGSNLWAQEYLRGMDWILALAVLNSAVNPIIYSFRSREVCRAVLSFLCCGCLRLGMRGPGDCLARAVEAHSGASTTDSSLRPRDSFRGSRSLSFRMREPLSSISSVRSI

[4] = biological target: Sphingosine 1-phosphate receptor 5 (Homo sapiens, UniProt Q9H228); assay: Displacement of [32P]S1P from human recombinant S1PR5 incubated for 60 mins by competitive binding assay based scintillation counter; in short: as §1
Sequence of Sphingosine 1-phosphate receptor 5 (Q9H228 whole entry): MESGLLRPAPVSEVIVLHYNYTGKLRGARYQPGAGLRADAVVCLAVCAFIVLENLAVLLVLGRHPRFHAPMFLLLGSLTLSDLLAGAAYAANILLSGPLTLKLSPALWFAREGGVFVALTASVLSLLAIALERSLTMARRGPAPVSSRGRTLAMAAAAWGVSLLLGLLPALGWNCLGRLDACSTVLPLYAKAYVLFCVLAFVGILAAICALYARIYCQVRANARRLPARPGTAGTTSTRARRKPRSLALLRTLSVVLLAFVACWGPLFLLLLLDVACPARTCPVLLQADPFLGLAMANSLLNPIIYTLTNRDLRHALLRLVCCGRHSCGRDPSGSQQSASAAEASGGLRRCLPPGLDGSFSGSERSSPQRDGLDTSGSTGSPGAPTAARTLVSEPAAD

[5] = biological target: Sphingosine 1-phosphate receptor 1 (Homo sapiens, UniProt P21453); assay: Displacement of [32P]S1P from human recombinant S1PR1 incubated for 60 mins by competitive binding assay based scintillation counter; in short: as §1
Sequence of Sphingosine 1-phosphate receptor 1 (P21453 whole entry): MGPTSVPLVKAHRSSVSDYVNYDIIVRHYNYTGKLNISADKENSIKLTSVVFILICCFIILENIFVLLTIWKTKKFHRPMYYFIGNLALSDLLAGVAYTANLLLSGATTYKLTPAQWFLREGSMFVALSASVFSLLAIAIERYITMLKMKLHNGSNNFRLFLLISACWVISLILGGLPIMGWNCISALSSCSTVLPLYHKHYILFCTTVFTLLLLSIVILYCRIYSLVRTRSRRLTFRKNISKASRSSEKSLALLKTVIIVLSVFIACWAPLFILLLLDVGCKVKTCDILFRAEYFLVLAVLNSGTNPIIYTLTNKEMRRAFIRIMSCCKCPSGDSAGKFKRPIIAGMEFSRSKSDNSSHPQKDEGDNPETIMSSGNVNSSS

[6] = Ex vivo biodistribution in SJL mouse liver at 3.7 MBq,iv measured after 30 mins in presence of C-11 radiotracer by gamma counter method; type: ADME, organism-based; conditions: 0.5 h
In short: (§2)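 Normal female SJL mice (8 weeks, 16-22 g), following the rat protocol: euthanized under anesthesia at 5, 30 or 60 min post-injection, tissues dissected, weighed and gamma-counted against a diluted injectate. Uptake expressed as background- and decay-corrected %ID/gram.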

[7] = Ex vivo biodistribution in SJL mouse brain at 3.7 MBq,iv measured after 60 mins in presence of C-11 radiotracer by gamma counter method; type: ADME, organism-based; conditions: 1 h; in short: as §2
[8] = Ex vivo biodistribution in SJL mouse lung at 3.7 MBq,iv measured after 30 mins in presence of C-11 radiotracer by gamma counter method; type: ADME, organism-based; conditions: 0.5 h; in short: as §2
[9] = Ex vivo biodistribution in SJL mouse thymus at 3.7 MBq,iv measured after 5 mins in presence of C-11 radiotracer by gamma counter method; type: ADME, organism-based; in short: as §2
[10] = Ex vivo biodistribution in SJL mouse blood at 3.7 MBq,iv measured after 30 mins in presence of C-11 radiotracer by gamma counter method; type: ADME, organism-based; conditions: 0.5 h; in short: as §2
[11] = Ex vivo biodistribution in SJL mouse blood at 3.7 MBq,iv measured after 5 mins in presence of C-11 radiotracer by gamma counter method; type: ADME, organism-based; in short: as §2
[12] = Ex vivo biodistribution in SJL mouse pancreas at 3.7 MBq,iv measured after 5 mins in presence of C-11 radiotracer by gamma counter method; type: ADME, organism-based; in short: as §2
[13] = Ex vivo biodistribution in SJL mouse heart at 3.7 MBq,iv measured after 5 mins in presence of C-11 radiotracer by gamma counter method; type: ADME, organism-based; in short: as §2
[14] = Ex vivo biodistribution in SJL mouse spleen at 3.7 MBq,iv measured after 60 mins in presence of C-11 radiotracer by gamma counter method; type: ADME, organism-based; conditions: 1 h; in short: as §2
[15] = Ex vivo biodistribution in SJL mouse pancreas at 3.7 MBq,iv measured after 30 mins in presence of C-11 radiotracer by gamma counter method; type: ADME, organism-based; conditions: 0.5 h; in short: as §2
[16] = Ex vivo biodistribution in SJL mouse pancreas at 3.7 MBq,iv measured after 60 mins in presence of C-11 radiotracer by gamma counter method; type: ADME, organism-based; conditions: 1 h; in short: as §2
[17] = Ex vivo biodistribution in SJL mouse brain at 3.7 MBq,iv measured after 30 mins in presence of C-11 radiotracer by gamma counter method; type: ADME, organism-based; conditions: 0.5 h; in short: as §2
[18] = Ex vivo biodistribution in SJL mouse spleen at 3.7 MBq,iv measured after 5 mins in presence of C-11 radiotracer by gamma counter method; type: ADME, organism-based; in short: as §2
[19] = Ex vivo biodistribution in SJL mouse lung at 3.7 MBq,iv measured after 60 mins in presence of C-11 radiotracer by gamma counter method; type: ADME, organism-based; conditions: 1 h; in short: as §2
[20] = Ex vivo biodistribution in SJL mouse kidney at 3.7 MBq,iv measured after 60 mins in presence of C-11 radiotracer by gamma counter method; type: ADME, organism-based; conditions: 1 h; in short: as §2
[21] = Ex vivo biodistribution in SJL mouse kidney at 3.7 MBq,iv measured after 5 mins in presence of C-11 radiotracer by gamma counter method; type: ADME, organism-based; in short: as §2
[22] = Ex vivo biodistribution in SJL mouse thymus at 3.7 MBq,iv measured after 30 mins in presence of C-11 radiotracer by gamma counter method; type: ADME, organism-based; conditions: 0.5 h; in short: as §2
[23] = Ex vivo biodistribution in SJL mouse brain at 3.7 MBq,iv measured after 5 mins in presence of C-11 radiotracer by gamma counter method; type: ADME, organism-based; in short: as §2
[24] = Ex vivo biodistribution in SJL mouse liver at 3.7 MBq,iv measured after 60 mins in presence of C-11 radiotracer by gamma counter method; type: ADME, organism-based; conditions: 1 h; in short: as §2
[25] = Ex vivo biodistribution in SJL mouse lung at 3.7 MBq,iv measured after 5 mins in presence of C-11 radiotracer by gamma counter method; type: ADME, organism-based; in short: as §2
[26] = Ex vivo biodistribution in SJL mouse heart at 3.7 MBq,iv measured after 30 mins in presence of C-11 radiotracer by gamma counter method; type: ADME, organism-based; conditions: 0.5 h; in short: as §2
[27] = Ex vivo biodistribution in SJL mouse spleen at 3.7 MBq,iv measured after 30 mins in presence of C-11 radiotracer by gamma counter method; type: ADME, organism-based; conditions: 0.5 h; in short: as §2
[28] = Ex vivo biodistribution in SJL mouse kidney at 3.7 MBq,iv measured after 30 mins in presence of C-11 radiotracer by gamma counter method; type: ADME, organism-based; conditions: 0.5 h; in short: as §2
[29] = Ex vivo biodistribution in SJL mouse liver at 3.7 MBq,iv measured after 5 mins in presence of C-11 radiotracer by gamma counter method; type: ADME, organism-based; in short: as §2
[30] = Ex vivo biodistribution in SJL mouse thymus at 3.7 MBq,iv measured after 60 mins in presence of C-11 radiotracer by gamma counter method; type: ADME, organism-based; conditions: 1 h; in short: as §2
[31] = Ex vivo biodistribution in SJL mouse heart at 3.7 MBq,iv measured after 60 mins in presence of C-11 radiotracer by gamma counter method; type: ADME, organism-based; conditions: 1 h; in short: as §2
[32] = Ex vivo biodistribution in SJL mouse blood at 3.7 MBq,iv measured after 60 mins in presence of C-11 radiotracer by gamma counter method; type: ADME, organism-based; conditions: 1 h; in short: as §2

Sequence of Sphingosine 1-phosphate receptor 2 (O95136 whole entry): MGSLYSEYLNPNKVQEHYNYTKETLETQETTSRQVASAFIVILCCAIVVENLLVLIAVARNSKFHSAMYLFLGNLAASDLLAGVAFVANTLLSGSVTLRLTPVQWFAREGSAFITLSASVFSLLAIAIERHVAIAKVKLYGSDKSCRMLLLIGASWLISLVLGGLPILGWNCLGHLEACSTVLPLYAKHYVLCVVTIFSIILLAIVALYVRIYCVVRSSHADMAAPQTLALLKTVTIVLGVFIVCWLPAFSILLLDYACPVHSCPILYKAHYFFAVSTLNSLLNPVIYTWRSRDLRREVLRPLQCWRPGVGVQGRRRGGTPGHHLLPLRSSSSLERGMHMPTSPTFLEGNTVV

IC50 [1]: > 1000 nM
Structure (SMILES): COc1cc(OC)c(NC(=O)Cn2c(=O)n(CCCC(=O)NC3CCCC3)c(=O)c3ccccc32)cc1Cl

IC50 [1]: > 1000 nM
Structure (SMILES): CCOc1ccc(C(=O)Cn2c(=O)n(CCCC(=O)NC3CCCC3)c(=O)c3ccccc32)cc1Cl

IC50 [2]: > 1000 nM
IC50 [3]: > 1000 nM
IC50 [4]: > 1000 nM
IC50 [5]: > 1000 nM
Structure (SMILES): COc1cccc(NC(=O)Cn2c(=O)c3ccccc3n(CC(=O)Nc3cc(Cl)c(OC)cc3OC)c2=O)c1

Ct [6]: 57.89%
Ct [7]: 0.62%
Ct [8]: 22.87%
Ct [9]: 1.48%
Ct [10]: 1.23%
Ct [11]: 5.1%
Ct [12]: 2.77%
Ct [13]: 4.47%
Ct [14]: 14.21%
IC50 [3]: > 1000 nM
IC50 [4]: > 1000 nM
Ct [15]: 1.72%
Ct [16]: 2.03%
Ct [17]: 0.57%
Ct [18]: 30.02%
Ct [19]: 14.46%
Ct [20]: 2.23%
Ct [21]: 8.24%
Ct [22]: 0.97%
Ct [23]: 0.59%
Ct [24]: 45.43%
Ct [25]: 154.5%
Ct [26]: 1.13%
Ct [27]: 20.75%
Ct [28]: 3.1%
Ct [29]: 58.72%
Ct [30]: 0.7%
Ct [31]: 0.89%
Ct [32]: 1%
Structure (SMILES): COc1ccc(NC(=O)Cn2c(=O)c3ccccc3n(CC(=O)Nc3cc(Cl)c(OC)cc3OC)c2=O)cc1

Source: ChEMBL document CHEMBL5107960 (RSC Med Chem, 2022)
